Screens deposited in PubChem by several laboratories.
In the library only some 2.5% were active in any assay of this set; here they are far more common.
PKA inh – inhibitors of human protein kinase A. inhibition, % at 6 µM. P17612. 0.1% of 65,000 active. PKA Kemptide phosphorylation, Kinase-Glo ATP luminescence;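 active = inhibition above the screen-wide mean inhibition plus 3 SD, cut at about 21% in these data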
MT1-MMP txn act – activates MT1-MMP transcription; HT1080 MT1-MMP promoter luciferase reporter, luminescence, overnight; hits give high values; 0.16% of 86,000 active; activation factor at 10 µM;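 active = activation factor of at least 2 for MT1-MMP transcription at 10 µM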
ROCK2 blocker – blocks human Rho kinase 2 activity; O75116; purified ROCK2, Kinase-Glo ATP depletion luminescence; inhibition, % at 6 µM; 0.35% of 60,000 active; AID 604;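 active = inhibition above the screen-wide mean inhibition plus 3 SD, cut at about 18% in these data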
Target sequence (O75116 whole entry, looked up): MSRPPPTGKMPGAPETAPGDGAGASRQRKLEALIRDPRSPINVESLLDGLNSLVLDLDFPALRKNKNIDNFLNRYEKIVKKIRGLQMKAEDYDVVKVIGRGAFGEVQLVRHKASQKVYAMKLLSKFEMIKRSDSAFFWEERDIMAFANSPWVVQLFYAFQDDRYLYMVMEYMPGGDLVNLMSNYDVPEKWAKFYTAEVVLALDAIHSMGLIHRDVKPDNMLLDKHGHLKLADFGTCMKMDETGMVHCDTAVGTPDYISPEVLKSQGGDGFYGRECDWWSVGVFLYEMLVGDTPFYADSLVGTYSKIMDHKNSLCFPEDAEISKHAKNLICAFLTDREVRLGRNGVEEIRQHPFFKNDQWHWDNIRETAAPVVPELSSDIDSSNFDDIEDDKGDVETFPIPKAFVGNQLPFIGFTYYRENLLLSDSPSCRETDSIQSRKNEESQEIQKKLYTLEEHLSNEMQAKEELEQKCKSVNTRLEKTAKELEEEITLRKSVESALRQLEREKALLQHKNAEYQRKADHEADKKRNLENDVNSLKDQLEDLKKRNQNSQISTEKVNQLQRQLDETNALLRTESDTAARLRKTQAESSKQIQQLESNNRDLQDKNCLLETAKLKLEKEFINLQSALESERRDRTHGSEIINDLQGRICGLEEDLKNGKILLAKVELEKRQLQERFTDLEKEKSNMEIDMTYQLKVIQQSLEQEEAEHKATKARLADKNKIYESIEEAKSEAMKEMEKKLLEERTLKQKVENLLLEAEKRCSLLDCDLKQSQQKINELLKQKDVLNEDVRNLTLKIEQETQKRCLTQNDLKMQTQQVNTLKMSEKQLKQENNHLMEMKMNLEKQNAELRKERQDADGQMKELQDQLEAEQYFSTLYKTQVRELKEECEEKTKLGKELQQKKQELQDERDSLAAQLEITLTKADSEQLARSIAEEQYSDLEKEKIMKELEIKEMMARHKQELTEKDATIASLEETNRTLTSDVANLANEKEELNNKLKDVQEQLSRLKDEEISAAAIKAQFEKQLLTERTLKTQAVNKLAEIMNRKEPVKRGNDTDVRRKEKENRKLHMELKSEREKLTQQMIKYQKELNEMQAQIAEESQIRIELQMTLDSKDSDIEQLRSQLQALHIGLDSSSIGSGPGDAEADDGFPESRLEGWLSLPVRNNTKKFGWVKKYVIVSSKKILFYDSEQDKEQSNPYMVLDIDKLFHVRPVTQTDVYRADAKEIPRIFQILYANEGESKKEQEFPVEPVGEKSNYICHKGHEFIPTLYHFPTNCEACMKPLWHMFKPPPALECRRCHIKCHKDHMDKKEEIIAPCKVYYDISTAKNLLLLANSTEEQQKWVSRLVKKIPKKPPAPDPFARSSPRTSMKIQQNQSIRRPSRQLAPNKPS
SF1 activator – SF-1 (human) activation; CHO-K1 Gal4-SF-1 LBD luciferase reporter; % increase over DMSO SF-1-specific signal; activation, % at 10 µM; 1.9% of 65,000 active;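 active = activation above the mean activation of all tested compounds plus 3 SD, cut at about 50% in these data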
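System: CHO-K1 cells with Gal4–hSF-1 LBD chimera plus Gal4-driven luciferase; quantity: 4,000 CHO-K1 cells per well; compound: one dose, 10 µM compound, 1% DMSO; times: 20 h compound treatment, 37 °C; measured by: SteadyLite luciferase luminescence; read-out: percent activation versus DMSO; benchmarks: DMSO and mock-transfected background; replicates: one test per compound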
RORa activator – activates the human nuclear receptor RORA. CHO-K1 Gal4-RORA LBD luciferase reporter, luminescence; percent increase over mock-subtracted basal signal. activation, % at 10 µM. 1.5% of 65,000 active. AID 560;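 active = activation above the mean of all tested compounds plus 3 SD, cut at about 49% in these data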
JNK3 blocker – inhibitors of human JNK3 kinase | inhibition, % at 8 µM | 0.61% of 60,000 active | purified JNK3 kinase activity, HTS | AID 746 | P53779; in the data active = inhibition above about 17%
Hits are given with their value; . = inactive; / = not tested or not shown.

SMILES	PKA inh	MT1-MMP txn act	ROCK2 blocker	SF1 activator	RORa activator	JNK3 blocker
Cn1c(=O)c2c(nc(SCC(=O)NCc3ccc4c(c3)OCO4)n2Cc2ccc(Cl)cc2)n(C)c1=O	/	.	/	/	/	/
Clc1cccc2sc(-c3nnc(-c4ccccc4)o3)c(Cl)c12	/	.	/	/	/	/
Cc1cccc(NC(=O)c2cnc3sccn3c2=O)c1C	.	.	.	.	74.4	.
COC(=O)c1cccc(C23CC4(C2)[C@H](CN(Cc2cccnc2)[C@@H]4c2ccccc2)C3c2ccccc2)c1 (stereo not given in full)	/	.	/	/	/	/
Cc1nc(NCc2ccco2)c(C#N)c2c1COC(C)(C)C2	.	.	.	.	.	30.9
Cc1ccc(N2C(=O)CC(n3nc(C)cc3C)C2=O)cc1 (stereo not given)	/	.	/	/	/	/
Cc1cc2ncc(-c3ccc(Cl)cc3)c(N)n2n1	.	.	.	55.4	.	.
Cc1ccc(-c2nc(C3CCN(S(C)(=O)=O)CC3)no2)cc1	.	.	.	.	.	.
Fc1ccc(-c2nnc(-c3ccc(Cl)cc3)o2)cc1	.	.	.	.	56.1	.
COc1ccc(Nc2oc(-c3ccc(Cl)cc3)nc2C#N)cc1	/	2.2	/	/	/	/
Cc1nc(NC(=O)c2cccnc2)ccc1Br	.	.	.	.	.	.
c1cc2c(cc1Nc1nc(-c3ccc4c(c3)OCO4)cs1)OCCO2	.	.	24.1	.	.	.
O=C(Nc1nnc(C2CCCCC2)s1)c1cccs1	.	.	.	54	.	.
c1ccc2[nH]c(CSc3ncnc4c3oc3ccccc34)nc2c1	.	.	.	.	.	19.0
CCOC(=O)c1c(N)n[nH]c1-c1ccc(OC)cc1	.	.	.	.	.	18
CN1/C(=N\O)c2cccc3cccc1c23	.	.	37	.	.	.
CCn1c(SCC(=O)Nc2nccs2)nnc1-c1ccc(S(=O)(=O)N2CCCCC2)cc1	.	.	.	.	.	.
CCOC(=O)c1sc(-c2ccc(OC)cc2)cc1N	.	.	.	62	.	.
COc1ccc(C(=O)NCc2nc3ccccc3[nH]2)cc1OC	.	.	.	.	.	31.4
CC1(C)Cc2c(sc3c4nnnn4c4nnnn4c23)CO1	.	.	.	.	.	.
COc1ccccc1C1CN(c2ccc(F)cc2F)N=C1c1cccs1 (stereo not given)	/	.	/	/	/	/
CSc1ccc(-c2nnn(Cc3ccccn3)n2)cc1	.	2	.	57.2	55.5	.
COC(=O)c1ccc(-c2nc3ccc(C)cc3o2)cc1	.	.	.	.	68	.
Cc1nc(SCC(=O)c2cccs2)c2oc3ccccc3c2n1	/	.	/	/	/	/
Cc1ccc(-n2nc3ccc(N)cc3n2)cc1	.	/	.	.	.	.
SMILES	PKA inh	MT1-MMP txn act	ROCK2 blocker	SF1 activator	RORa activator	JNK3 blocker
COc1ccc(Nc2nc(N)nc(CSc3n[nH]c(-c4ccccc4)n3)n2)cc1	.	.	.	.	.	.
C=CCSc1n[nH]c(-c2ccc(OCCCC)cc2)n1	.	.	.	68	.	.
CNc1cccccc1=S	.	.	.	.	.	.
COC(=O)C1(Cc2ccccc2)C=C2C(=C(C(C)C)C(=O)C2C)CN1 (stereo not given)	/	2.1	/	/	/	/
O=C(NCCCn1ccnc1)Nc1cccc2ccccc12	/	2.1	/	/	/	/
CC(=O)c1sc(NC(=O)c2ccco2)nc1-c1ccccc1	.	.	.	70	.	.
O=C(c1cccs1)N1CCC(c2ccccc2)C1 (stereo not given)	.	.	.	.	48.8	.
O=C(CC(SCc1ccco1)c1ccc(O)cc1)c1cccs1 (stereo not given)	.	.	.	.	87	.
CCOC(=O)c1sc(=S)n(-c2cc(OC)ccc2OC)c1N	.	.	.	.	.	.
CC(C)CCN1CC(O)=C(c2nc3ccccc3[nH]2)C1=N	/	.	/	/	/	/
CCOC(=O)c1[nH]c2ccc(OC)cc2c1NC(C)=O	.	.	.	.	.	.
COc1cccc2cc(C(=O)Nc3cccc(C)n3)c(=O)oc12	.	.	.	72.7	57.5	.
CC1(C)Cc2nc3sc4c(=O)n(CC(=O)NCc5ccco5)cnc4c3cc2CO1	.	.	/	62.1	.	/
COC(=O)[C@@]1(Cc2ccc(OC)cc2)[C@H]2c3cc(C(=O)N4CCCC4)n(CCc4c[nH]c5ccc(OC)cc45)c3C[C@H]2CN1C(=O)c1ccccc1	/	.	/	/	/	/
O=C(CN1C(=O)c2ccccc2S1(=O)=O)N1CCOCC1	.	2.1	.	.	.	.
CS(=O)(=O)c1sc2nc(-c3cccs3)cc(-c3ccccc3)c2c1N	.	2.2	.	.	.	.
CC(=O)Nc1nc(COc2ccccc2)cs1	.	.	.	.	51	.
CC(=O)N1[C@H](Cc2ccccc2)C=C[C@]1(C)C(=O)O	/	.	/	/	/	/
CCOC(=O)N1CCC(NC(=O)CC(NS(=O)(=O)c2ccc(Cl)cc2)c2ccco2)CC1 (stereo not given)	.	.	.	.	.	.
COc1ccccc1-n1cnc2cc(NCc3cccs3)ccc21	/	.	/	/	/	/
COC(=O)[C@@]1(Cc2ccc(OC)cc2)[C@H]2c3cc(C(=O)N(C)C)n(CCc4ccc(OC)c(Br)c4)c3C[C@H]2CN1C(=O)c1ccccc1	/	.	/	/	/	/
Cc1ccc(C2CC(=O)N(c3ccc(F)cc3)C3=C2C(=O)CCC3)cc1 (stereo not given)	/	.	/	/	/	/
COc1ccc(-c2nnc3sc(-c4ccc(Br)o4)nn23)cc1OC	.	.	.	.	.	.
CCN(CC)CC(=O)Nc1nc(-c2ccc(Cl)cc2)cs1	/	.	/	/	/	/
O=C(NCCSc1ccccc1)c1cccnc1	.	.	.	62	78	.
SMILES	PKA inh	MT1-MMP txn act	ROCK2 blocker	SF1 activator	RORa activator	JNK3 blocker
CNC(=O)N(C1=NCC(C)(C)S1)c1ccc(F)c(Cl)c1	.	.	.	.	.	.
CCOCCCNC(=O)C(C)NS(=O)(=O)c1ccc(C)cc1 (stereo not given)	.	.	.	.	.	.
Cc1nc2ccccc2c(=O)n1/N=C/c1ccccn1	.	.	.	50	.	.
CC(C)(C)n1ncc2c(=O)n(CC(=O)Nc3ccc(Cl)cc3)cnc21	.	.	.	.	.	.
CCOC(=O)c1ccccc1NC(=O)CSc1nnnn1C1CCCCC1	.	.	.	.	54.0	.
CCCCC(=O)Nc1ccc(Cl)cn1	.	.	.	.	.	.
Cc1nc(Cl)c(C(=O)NC(=O)Nc2cccc(C(F)(F)F)c2)c(C)c1[N+](=O)[O-]	/	.	/	/	/	/
Cc1ccc(-c2nc(Nc3ccccc3)n[nH]2)cc1	.	.	.	64	63	.
Cc1ccc(S(=O)(=O)N[C@H](C(=O)N2CCC(C(=O)N3CCC[C@H]3C(=O)O)CC2)C(C)C)cc1	.	.	.	.	.	.
Cc1ccc(-c2ccc(C3C(C#N)=C(N)Oc4n[nH]c(C)c43)o2)cc1 (stereo not given)	/	.	/	/	/	/
CC(C)(C)c1ccc(OCCn2ccccc2=O)cc1	.	.	.	67	.	.
O=C(Nc1nnc(C2CCCCC2)s1)c1ccco1	.	.	.	70	.	.
